Source: PubChem
H9c2 TAG inh – reduces triacylglycerol accumulation in H9c2 cells; 230,000 tested, 0.66% active; Nile Red lipid (TAG) fluorescence; cells loaded with 200 µM oleic acid; inhibition, % at 12.5 µM;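 active = pattern-corrected inhibition of lipid staining of at least 50% with the nuclear-stain viability signal not falling by more than 50%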
NTR1 ag – activates human neurotensin receptor 1. P30989. 330,000 tested, 0.17% active. AID 493036. activation, % at 20 µM. NTR1-U2OS beta-arrestin-GFP spot imaging, agonist mode;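 active = activation at or above 40% of the spot to cytoplasm intensity ratio, with at least 20 cells analyzed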
Hep lipid drop – hepatic lipid droplet formation modulation; AML12 mouse hepatocytes, oleate lipid droplets, BODIPY imaging; inhibition, % at 6.5 µM; 240,000 tested, 0.4% active;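 active = lipid droplet intensity inhibited by at least 50%, with more than 500 cells counted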
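Material – mouse AML12 hepatocyte cell line, fixed after treatment · Compound dosing – one dose, 6.5 µM compound · Times – compound with oleate, overnight · Measured by – Image-based BODIPY and DAPI two-channel analysis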
B2AR ag – activates human beta-2 adrenergic receptor causing internalization | P07550 | response, % (test concentration not listed) | Am2.2-beta2AR cells, FAP receptor internalization, flow cytometry | 340,000 tested, 0.43% active | AID 504454;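 active = response above a set limit, near 3 SD of response in nonfluorescent compounds, cut at about 42% in these data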
GRK2 aptamer HTS – blocks RNA aptamer binding to human GRK2 | 330,000 tested, 0.59% active | P25098 | bead flow cytometry, FAM-aptamer displacement from GRK2 | inhibition of aptamer binding, % at 10 µM;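 active = inhibition of aptamer binding above 40%, roughly 3 SD of noise, on plates passing a quality check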;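 also: median bead fluorescence of bound FAM aptamer so fluorescent compounds give negative values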
Arrestin-AP2 inh – human beta-arrestin and AP2 interaction inhibition | FITC-arrestin peptide / GST-AP2 beads, flow cytometry; AP2 beta2 appendage carries R879A mutation | inhibition, % at 10 µM | 340,000 tested, 0.31% active | AID 504490;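 active = inhibition above a set limit, near 3 SD of compounds lacking own fluorescence, cut at about 54% in these data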
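System: GST-AP2 R879A glutathione beads. Medium: PBS with 0.05% Tween 20 and 0.1% BSA. Also added: FITC-arrestin peptide, 50 nM. Incubation: 12 min plus 1 h, RT. Measured by: high-throughput flow cytometry of beads, ex 488, em 535 nm. Evaluation: percent drop in bead-associated FITC signal.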
Arr-AP2 CP1 – human beta-arrestin and AP2 interaction inhibition, cherry pick; shares compounds with Arrestin-AP2 inh; GST-AP2 beads, FITC arrestin peptide binding, flow cytometry; GST-fused beta2-adaptin appendage, R879A mutant; inhibition, % at 10 µM; 1,300 tested, 2% active;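 active = inhibition above a set limit, roughly 3 SD of non-fluorescent compound noise, cut at about 38% in these data; inactive = inhibition at or below that limit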;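 also: loss of bead fluorescence from 50 nM FITC arrestin peptide bound to appendage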
Target sequence (P63010 whole entry, looked up, the tested form may be a part, one chain of several): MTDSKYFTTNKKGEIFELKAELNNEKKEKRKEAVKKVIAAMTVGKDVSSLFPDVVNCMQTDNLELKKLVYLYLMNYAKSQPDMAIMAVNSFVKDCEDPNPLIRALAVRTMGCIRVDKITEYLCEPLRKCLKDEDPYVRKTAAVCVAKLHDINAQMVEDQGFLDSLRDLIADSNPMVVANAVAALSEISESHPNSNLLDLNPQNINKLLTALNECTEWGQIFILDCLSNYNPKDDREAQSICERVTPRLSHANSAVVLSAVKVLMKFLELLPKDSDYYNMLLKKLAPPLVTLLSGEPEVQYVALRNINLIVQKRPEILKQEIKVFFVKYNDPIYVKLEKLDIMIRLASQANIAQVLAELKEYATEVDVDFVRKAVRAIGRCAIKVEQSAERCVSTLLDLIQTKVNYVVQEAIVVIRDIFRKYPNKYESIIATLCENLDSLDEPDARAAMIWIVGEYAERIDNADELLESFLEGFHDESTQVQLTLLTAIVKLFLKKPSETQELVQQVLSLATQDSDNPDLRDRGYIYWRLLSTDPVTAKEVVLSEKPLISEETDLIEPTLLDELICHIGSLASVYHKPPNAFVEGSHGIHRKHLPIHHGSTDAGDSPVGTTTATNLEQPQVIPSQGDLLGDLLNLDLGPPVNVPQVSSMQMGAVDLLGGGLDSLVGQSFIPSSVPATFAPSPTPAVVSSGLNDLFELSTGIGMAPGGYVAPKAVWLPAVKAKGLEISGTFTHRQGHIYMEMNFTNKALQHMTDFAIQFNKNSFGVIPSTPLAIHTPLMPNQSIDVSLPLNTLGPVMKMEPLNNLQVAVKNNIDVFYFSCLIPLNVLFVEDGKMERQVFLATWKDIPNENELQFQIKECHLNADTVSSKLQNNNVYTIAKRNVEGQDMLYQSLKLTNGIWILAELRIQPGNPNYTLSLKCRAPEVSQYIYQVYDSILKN
GST-FITC bead – GST-GSH bead binding interference, counter-screen | AID 588338 | 1,300 tested, 2% active | shares compounds with Arrestin-AP2 inh | inhibition, % at 10 µM | GST-fluorescein binding to GSH beads, fluorescence;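 active = inhibition above 50%, about 3 SD of the inhibition seen with non-fluorescent compounds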;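 also: fluorescein maleimide labelled GST captured on 4 micron glutathione beads; higher means more loss of bead fluorescence from quenching or blocked binding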
Hits are given with their value; . = inactive; / = no result given. Only some compounds are listed: those with a hit (about 2% of all), similar ones and a draw of the others.

SMILES	H9c2 TAG inh	NTR1 ag	Hep lipid drop	B2AR ag	GRK2 aptamer HTS	Arrestin-AP2 inh	Arr-AP2 CP1	GST-FITC bead
CC(NC(=O)c1cccc(F)c1)C1CC2CCC1C2 (configuration not stated)	.	.	/	.	.	.	/	/
CN(C)c1ncc(C2=C(Cl)C(=O)C(N3CCCC3)=C(Cl)C2=O)s1	/	.	/	75.7	.	88.2	77.1	.
CCN(CC)c1ccc(CNc2ccc3c(c2)ncn3C(C)(C)C)cc1	/	.	.	.	.	.	/	/
O=[N+]([O-])c1cc(S(=O)(=O)N2CCCC2)ccc1N/N=C/c1cccnc1	.	.	.	.	.	69.6	.	.
Cc1cccc(-n2c(C)cc(/C=C3/C(=N)N4C(c5ccccc5)=CSC4=NC3=O)c2C)c1	.	.	.	.	.	54.9	.	.
CCOc1ccc2ncc(S(=O)(=O)c3ccccc3)c(N3CCN(c4ccccc4)CC3)c2c1	.	.	/	.	.	.	/	/
CCOc1ncccc1C(=O)Nc1ccc(OC)c(S(=O)(=O)N2CCOCC2)c1	.	.	/	.	/	.	.	.
O=C(N/N=C/c1ccco1)C1CC1c1ccccc1 (configuration not stated)	/	.	.	.	.	.	/	/
O=C(Oc1c(-c2ccccc2)oc2ccccc2c1=O)c1ccccc1	/	.	/	.	.	.	/	/
Oc1ccc(C=NNC(=S)Nc2ccccc2)nc1	.	/	/	/	/	/	/	/
COc1ccccc1Nc1ncnc2c1c(C)c(C)n2CCO	/	.	.	.	.	.	/	/
CC(=O)C1CCC2C3CCC4=CC(=O)CC[C@]4(C)[C@@]3(F)C(O)C[C@]12C (some centres not stated)	/	.	.	.	.	.	/	/
Cc1sc2ncnc(NCc3ccco3)c2c1C	.	.	/	.	.	85	.	.
COc1ccc(S(=O)(=O)N2CCOCC2)cc1NC(=O)c1ccncc1	.	.	/	.	.	.	.	.
CCN(C(=O)c1ccc2c(c1)OCO2)C12CC3CC(CC(C3)C1)C2	.	.	/	.	.	.	/	/
Cn1c(N2CCCC2)nc2c1c(=O)[nH]c(=O)n2C	/	.	.	.	.	.	/	/
ClCc1nc2ccccc2n1Cc1ccccc1	.	.	.	.	.	.	/	/
COc1ccccc1CC(=O)N1CCN(S(=O)(=O)c2ccccc2F)CC1	.	.	/	.	.	.	/	/
NC(=O)NC(Cc1ccccc1)C(=O)NCCCSc1ccccc1 (configuration not stated)	/	.	.	.	.	.	/	/
COCc1ccc(CN2CCC(C(=O)Nc3cccc(-c4cccc(Cl)c4)c3)CC2)o1	.	.	.	.	/	57	.	.
CC(c1cccs1)N(C)Cc1nc(CCc2ccccc2)no1 (configuration not stated)	/	.	.	.	.	.	/	/
NC(=O)CN1C(=O)NC2(CCOc3ccccc32)C1=O (configuration not stated)	/	.	.	.	.	.	/	/
C/C(=N\NC(=O)c1ccccc1OCCOc1ccccc1)c1ccccc1F	.	.	/	.	/	75.7	.	.
O=C(NCCCNC(=O)c1ccccc1)c1ccccc1	.	.	/	.	.	.	/	/
COc1ccc(CC(NC(C)=O)C(=O)NC2CCN(C(=O)Nc3ccccc3C)CC2)cc1OC (configuration not stated)	/	.	.	.	.	.	/	/
SMILES	H9c2 TAG inh	NTR1 ag	Hep lipid drop	B2AR ag	GRK2 aptamer HTS	Arrestin-AP2 inh	Arr-AP2 CP1	GST-FITC bead
CCN(C(=O)CSc1nc2ccccc2[nH]1)C1CCS(=O)(=O)C1 (configuration not stated)	.	.	/	.	.	54	.	.
COc1ccc(-n2c(SCC(=O)Nc3ccccc3C)nc(O)c(Cc3ccccc3)c2=O)cc1	.	.	.	.	.	.	/	/
CC(C)CCC(C(=O)NC(C)c1ccccc1)C(=O)NC(C)c1ccccc1 (configuration not stated)	/	.	.	.	.	.	/	/
COc1ccc(S(=O)(=O)N2CCN(C)CC2)cc1NC(=O)c1ccccc1C	/	.	.	.	.	.	.	.
COc1ccc(N2CCN(C(=O)CCC(=O)N3Cc4ccccc4Oc4ncccc43)CC2)cc1	/	.	.	.	.	.	/	/
COc1ccc(NC(=O)c2cc(C)nc3ccccc23)cc1S(=O)(=O)N1CCOCC1	.	.	/	.	.	.	.	.
COc1cccc2c1cc1c(=O)n(CC(=O)NCCCN3CCN(C)CC3)nc(C)n12	/	.	.	.	.	59.4	.	.
Nc1ncc(Br)cc1S(=O)(=O)Nc1ccccc1F	/	.	.	.	.	58.4	.	.
O=C1c2ccccc2NC(c2cnc3ccccc3n2)N1O (configuration not stated)	.	.	/	.	.	94.5	.	.
O=C(CSc1c2c(nc3cc(Cl)ccc13)CCCC2)NCCN1CCOCC1	/	.	.	.	.	.	/	/
COC(=O)c1ccc(S(=O)(=O)NCc2ccc(S(N)(=O)=O)cc2)o1	.	.	.	.	.	.	/	/
O=C(NNc1cccc(Cl)n1)c1ccccc1CC[N+](=O)[O-]	.	.	.	.	.	55.1	.	.
CCOc1ccc(S(=O)(=O)N2CCCCC2)cc1NC(=O)c1cccnc1OCC	.	.	/	.	.	.	.	.
CCOc1cc(CNc2ccc(N3CCCC3)cc2)cc(Cl)c1OC	/	.	.	.	.	55.0	.	.
CCN(CC)C(=O)CSc1nnc2nnc3cc(Cl)ccc3n12	.	.	.	.	.	.	/	/
COc1ccccc1OCc1nn[nH]n1	.	.	.	.	.	.	/	/
O=C(Oc1cccc(C(=S)N2CCCCC2)c1)c1ccccc1	.	.	.	.	.	56.0	.	.
CCOC(=O)n1c(=O)[nH]c2ccc(Br)cc21	.	.	.	.	.	.	/	/
CN1C2=CC=CC=CC2=[N+](C)C12C=CC(=[N+]([O-])[O-])C=C2[N+](=O)[O-] (configuration not stated)	.	.	.	.	.	54.1	.	.
CCn1c(SCC(=O)NC2CCCCC2)nc2c(c1=O)SCC2	.	.	.	.	.	.	/	/
Cc1cc(C)nc(NS(=O)(=O)c2ccc(NC(=S)NC(=O)c3ccco3)cc2)n1	.	.	.	.	.	57.8	.	.
CCOCCC(=O)Nc1ccc2c(c1)c(=O)n(C)n2-c1ccccc1F	.	/	/	/	/	/	/	/
COc1ccc(CC(=O)Nc2cc3oc4ccccc4c3cc2OC)cc1	.	.	.	.	.	.	.	.
CCOc1cc(N2CCOCC2)c(OCC)cc1NC(=O)COC(=O)c1ccc(Cl)nc1	.	.	/	.	.	.	/	/
